Experimental data reported in ChEMBL document CHEMBL1123601, “Enantiomers of 1-ethyl-7-[3-[(ethylamino)methyl]-1-pyrrolidinyl]-6,8-difluoro-1,4- dihydro-4-oxo-3-quinoline-carboxylic acid: preparation and biological activity” (J Med Chem, 1987).
In brackets after ≈: the same amount, converted by molar mass.

What was measured:
Format in all cases: functional
[1] = system: Streptococcus pneumoniae; assay: Dose required to protect 50% of mice from lethal infection was measured on Streptococcus pneumoniae SV-1 (subcutaneously); conditions: sc, read-out: PD50
Method in brief: (§1)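 Female CD-1 mice (18-22 g) received an intraperitoneal challenge of about 100 median lethal doses of S. pneumoniae in tryptic soy broth. A single dose was given at challenge in a twofold rising series, subcutaneously in aqueous solution or by oral gavage in 5% gum acacia. Survival of 8 mice per dose gave PD50 by log probit, with experiments run in duplicate.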

[2] = system: Streptococcus pyogenes; assay: Minimum inhibitory concentration (MIC) of compound was measured on Streptococcus pyogenes C203 (gram positive organism)
Method in brief: (§2)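 MICs (µg/mL) by standard microdilution (microtitration), with the enantiomers tested side by side with racemate across the organism panel. Aqueous stocks made up in 0.1 N NaOH or KOH. Performed in duplicate or triplicate; error of one serial dilution.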

[3] = system: Staphylococcus aureus; assay: Minimum inhibitory concentration (MIC) of compound was measured on Staphylococcus aureus H228 (gram positive organism); method in brief: as §2
[4] = system: Enterococcus faecalis; assay: Minimum inhibitory concentration (MIC) of compound was measured on Streptococcus faecalis MGH-2(gram positive organism); method in brief: as §2
[5] = system: Klebsiella pneumoniae; assay: Minimum inhibitory concentration (MIC) of compound was measured on Klebsiella pneumoniae MGH-2(gram negative organism); method in brief: as §2
[6] = system: Streptococcus pyogenes; assay: Dose required to protect 50% of mice from lethal infection was measured on Streptococcus pyogenes C203 (p.o. administration); conditions: po, read-out: PD50
Method in brief: (§3)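 The lethal systemic infection in female CD-1 mice (18-22 g) was an intraperitoneal challenge of about 100 median lethal doses. Compound was given once at challenge in twofold rising doses, subcutaneously as an aqueous solution or orally by gavage in 5% gum acacia. PD50 was estimated by log probit from survival of groups of 8 mice, with experiments run in duplicate.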

[7] = system: Streptococcus pneumoniae; assay: Minimum inhibitory concentration (MIC) of compound was measured on Streptococcus pneumoniae SV-1(gram positive organism); method in brief: as §2
[8] = system: Staphylococcus aureus; assay: Minimum inhibitory concentration (MIC) of compound was measured on Staphylococcus aureus UC-76(gram positive organism); method in brief: as §2
[9] = system: Escherichia coli; assay: Minimum inhibitory concentration (MIC) of compound was measured on Escherichia coli Vogel(gram negative organism); method in brief: as §2
[10] = system: Enterobacter cloacae; assay: Minimum inhibitory concentration (MIC) of compound was measured on Enterobacter cloacae HA 2646(gram negative organism); method in brief: as §2
[11] = system: Streptococcus pyogenes; assay: Dose required to protect 50% of mice from lethal infection was measured on Streptococcus pyogenes C203 (s.c.); conditions: sc, read-out: PD50; method in brief: as §3
[12] = system: Escherichia coli; assay: Dose required to protect 50% of mice from lethal infection was measured on Escherichia coli vogel (subcutaneously); conditions: sc, read-out: PD50
Method in brief: (§4)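 Female CD-1 mice (18-22 g) were challenged intraperitoneally with about 100 median lethal doses of E. coli in 5% hog gastric mucin. Single doses were given at challenge in a twofold rising series, subcutaneously as an aqueous solution or orally by gavage in 5% gum acacia. Groups of 8 mice per dose were used. PD50 was estimated from survival by log probit, with experiments run in duplicate.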

[13] = system: Escherichia coli; assay: Minimum concentration of compound needed to produce linear DNA at an intensity relative to oxolinic acid at 10 ug/mL was measured on Escherichia coli for gyrase-drug induced cleavage.
Method in brief: (§5)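 DNA gyrase from E. coli H560 cells. Endpoint is the minimum drug concentration (µg/mL) that converts closed circular DNA to linear DNA, through denaturation of the drug–gyrase–DNA complex, at an intensity relative to oxolinic acid at 10 µg/mL. Linear DNA is resolved by gel electrophoresis and stained with ethidium bromide. Runs in duplicate or triplicate; error of one serial dilution.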

[14] = system: Pseudomonas aeruginosa; assay: Minimum inhibitory concentration (MIC) of compound was measured on Pseudomonas aeruginosa UI-18(gram negative organism); method in brief: as §2
[15] = system: Providencia rettgeri; assay: Minimum inhibitory concentration (MIC) of compound was measured on Providencia rettgeri H1771 (gram negative organism); method in brief: as §2
[16] = system: Escherichia coli; assay: Dose required to protect 50% of mice from lethal infection was measured on Escherichia coli vogel(peroral administration); conditions: po, read-out: PD50; method in brief: as §4
[17] = system: Streptococcus pneumoniae; assay: Dose required to protect 50% of mice from lethal infection was measured on Streptococcus pneumoniae SV-1(peroral administration); conditions: po, read-out: PD50; method in brief: as §1
[18] = system: Escherichia coli; assay: Minimum inhibitory concentration (MIC) of compound was measured on Escherichia coli H560 (gram negative organism); method in brief: as §2
[19] = system: Escherichia coli; assay: Concentration of compound needed to produce linear DNA at an intensity relative to oxolinic acid at 10 ug/mL was measured on Escherichia coli for gyrase-drug induced cleavage,.; method in brief: as §5

CCn1cc(C(=O)O)c(=O)c2cc(F)c(N3CCNCC3)cc21 [NORFLOXACIN]
ED50 [1]: > 100 mg/kg | MIC [2]: 0.8 µg/mL (≈ 2.51 µM) | MIC [3]: 0.8 µg/mL (≈ 2.51 µM) | MIC [4]: 1.6 µg/mL (≈ 5.01 µM) | MIC [5]: 0.05 µg/mL (≈ 0.157 µM) | ED50 [6]: > 100 mg/kg | MIC [7]: 1.6 µg/mL (≈ 5.01 µM) | MIC [8]: 0.05 µg/mL (≈ 0.157 µM) | MIC [9]: 0.025 µg/mL (≈ 0.0783 µM) | MIC [10]: 0.1 µg/mL (≈ 0.313 µM) | ED50 [11]: 45 mg/kg | ED50 [12]: 0.7 mg/kg | Concentration [13]: 1 µg/mL | MIC [14]: 0.2 µg/mL (≈ 0.626 µM) | MIC [15]: 0.025 µg/mL (≈ 0.0783 µM) | ED50 [16]: 1 mg/kg | ED50 [17]: 150 mg/kg | MIC [18]: 0.1 µg/mL (≈ 0.313 µM) | IC50 [19]: 5.5 µg/mL (≈ 17.2 µM)
